Screening data (PubChem)
hERG rescue = hERG rescue from dofetilide block, primary screen, cell-based, CHO-hERG, FluxOR thallium flux, dofetilide IC70 | dofetilide IC70 present | hit rate 0.51% among 310,000 | AID 1511, 2009 | activation (rescue from dofetilide block), less the hit threshold, % at 10 µM;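 active = activation above the mean of controls blocked by dofetilide plus 5 SD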;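 also: thallium influx through hERG after potassium depolarization seen as dye fluorescence rise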
KCNQ1 act = potentiators or activators of KCNQ1 channel, primary screen, cell-based, thallium flux, high-throughput | Potassium voltage-gated channel subfamily KQT member 1 (Homo sapiens), P51787 | CHO-K1 KCNQ1, thallium flux FluxOR fluorescence; hits give high values | B-score at 10 µM | hit rate 0.35% among 310,000;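 active = fluorescence ratio B-score, a plate-corrected score, at least three library SD, with initial intensity B-score within 5 SD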
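Material: CHO-K1 cells stably expressing KCNQ1. Medium: assay buffer for compound exposure, DMSO matched across wells. Reagent: K+/Tl+ depolarizing stimulus. Compound dosing: single-concentration screen. Times: 37 °C overnight plating, 90-min dark dye load, 20-min compound pretreatment. Technique: FluxOR Tl+ flux fluorescence.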
PHOSPHO1 block = PubChem AID 1565. Phosphoethanolamine/phosphocholine phosphatase (Homo sapiens), Q8TCT1. recombinant PHOSPHO1, absorbance phosphatase assay. inhibition, % at 13.3 µM. hit rate 1.1% among 290,000; in the data active = inhibition above about 60%
Target sequence (Q8TCT1 whole entry, looked up): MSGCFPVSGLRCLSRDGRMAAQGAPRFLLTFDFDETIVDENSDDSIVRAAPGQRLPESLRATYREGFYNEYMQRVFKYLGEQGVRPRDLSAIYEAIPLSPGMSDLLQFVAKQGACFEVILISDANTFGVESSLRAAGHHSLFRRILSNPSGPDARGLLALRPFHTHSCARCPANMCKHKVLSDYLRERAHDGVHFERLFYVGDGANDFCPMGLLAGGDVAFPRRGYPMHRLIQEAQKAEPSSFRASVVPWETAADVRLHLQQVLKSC
KCNK3 block = human KCNK3 channel inhibitors, primary screen, CHO cells, FluxOR thallium flux, B-score | B-score at 10 µM | Potassium channel subfamily K member 3 (Homo sapiens), O14649 | hit rate 0.84% among 340,000 | FluxOR fluorescence; hits give low values;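 active = B-score under library mean minus 4 SD, starting fluorescence ratio at most library mean plus 5 SD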;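 also: more negative B-score means stronger inhibition of thallium flux through KCNK3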
KCNQ1 block = inhibitors of human KCNQ1 channel, primary screen, cell-based, thallium flux, high-throughput. Potassium voltage-gated channel subfamily KQT member 1 (Homo sapiens), P51787. CHO-K1 KCNQ1, FluxOR thallium flux fluorescence; hits give high values. B-score at 10 µM. hit rate 1.3% among 310,000. AID 2642, 2010;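 active = compounds whose thallium flux B-score, printed positive for inhibition, exceeds three library SD while starting fluorescence stays within three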;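 also: channel opened by potassium depolarization with thallium stimulus after 20 min compound exposure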
KCNK9 inh = KCNK9 potassium channel inhibitors, primary screen, HEK293 cells, thallium flux. Potassium channel subfamily K member 9 (Homo sapiens), Q9NPC2. FluxOR thallium flux fluorescence; hits give low values. B-score at 10 µM. hit rate 1.2% among 310,000;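 active = ratio B-score over 3 SD below the library mean, with starting fluorescence within 5 SD of its mean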;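 also: negative B-score means less thallium flux so channel inhibition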
KCNK9 block conf = KCNK9 potassium channel inhibitors, confirmation, HEK293 cells, thallium flux, duplicate. hit rate 43% among 4,900. inhibition, % at 10 µM. FluxOR thallium flux fluorescence. shares compounds with KCNK9 inh;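 active = thallium signal inhibited by more than 5 SD of the compound-free buffer control wells, on both duplicate plates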;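 also: 0% = assay buffer control wells without compound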
Kir21 sel = mouse Kir2.1 channel inhibition, confirmation, selectivity assay for KCNK9 modulator project, cell-based, HEK293, thallium flux | hit rate 4% among 4,900 | AID 492993, 2010 | inhibition, % at 10 µM | Kir2.1 cells, FluxOR thallium flux fluorescence | shares compounds with KCNK9 inh;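 active = thallium signal drop more than 5 SD beyond the mean of the no-compound control wells, seen in both duplicate plates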;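 also: signal is fluorescence rise after thallium addition divided by baseline fluorescence; plate controls were assay buffer only for no effect and full block by chlorpromazine control for full effect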
HEK293 Tl ctr = thallium flux in non-induced HEK293 cells, confirmation, counter-screen for KCNK9 inhibitor project, cell-based, second counter screen, non-induced KCNK9-HEK293; hit rate 40% among 4,900; shares compounds with KCNK9 inh; inhibition, % at 10 µM; FluxOR thallium flux;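 active = thallium signal drop beyond 5 SD of the untreated control mean, on both duplicate plates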;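 also: plate controls were buffer only IC0 wells for no effect and SID17386958 at its maximal inhibitory level for full effect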
An asterisk follows results filed as active; i = inactive; x = no result shown. Only some compounds are listed: those with a hit (about 4% of all), similar ones and a draw of the others.

SMILES | hERG rescue | KCNQ1 act | PHOSPHO1 block | KCNK3 block | KCNQ1 block | KCNK9 inh | KCNK9 block conf | Kir21 sel | HEK293 Tl ctr
O=C(CC(=O)NN=C1CCCCCC1)NCc1cccnc1 | -3.4 | i | -19.4 | i | i | i | x | x | x
COc1ccc(C(=O)NCc2nnc(SCC(=O)Nc3ccccc3OC)n2C)cc1 | -4.6 | i | 52.8 | i | i | i | i | i | i
CCN(CC(=O)Nc1c(F)cccc1F)C(=O)c1ccc(C#N)cc1 | -2.6 | i | 15.9 | i | i | i | x | x | x
O=C(O)C1CCN(C(=O)c2scc3c2OCCO3)CC1 | -11.8 | i | 20.8 | i | i | i | x | x | x
CSc1ccc(CNCC2CCCO2)cc1 (configuration not stated) | -7.6 | i | -23.5 | i | i | i | x | x | x
COC(=O)C1CC(O)CN1S(=O)(=O)c1cccs1 (configuration not stated) | -0.4 | i | 20.6 | i | i | i | x | x | x
O=C(CN1C(=O)C2CC=CCC2C1=O)OCC(=O)c1ccc(Cl)c([N+](=O)[O-])c1 (configuration not stated) | -9.6 | i | 18.5 | i | i | i | x | x | x
O=C(CN(Cc1ccco1)C(=O)c1cccc(F)c1)Nc1ccccc1C(F)(F)F | x | x | x | i | x | x | x | x | x
CC(NC(=O)C1CCCN(S(=O)(=O)N2CCOCC2)C1)c1ccccc1 (configuration not stated) | -2.9 | i | 12.1 | i | i | i | x | x | x
CCCCC1CCCOC(C(=O)NCCNCCO)(C(F)(F)F)C1 (configuration not stated) | -6.0 | i | x | i | i | i | x | x | x
COC(=O)CNC(c1ccccc1)c1cc(Br)ccc1NC(=O)CNC(=O)OCc1ccccc1 (configuration not stated) | -6.3 | i | -8.6 | i | i | -14.7* | 63.5%* | i | 32.5%*
Clc1ccc(CN2CCN(c3ncnc4scc(-c5cccs5)c34)CC2)cc1 | -22.6 | i | 22.3 | i | 7* | -13* | 34.5%* | i | i
COc1ccc(N2C(=O)CCC(C(=O)NCCCN3CCC(C)CC3)C2c2ccc(OC)c(OC)c2)cc1 (configuration not stated) | -10.0 | i | -16.9 | i | i | i | x | x | x
O=C(Nc1cccc(C(F)(F)F)c1)C(Sc1ncnc2ccccc12)c1ccccc1 (configuration not stated) | -11.8 | i | -1.3 | i | i | i | x | x | x
CSc1cccc(NC(=O)C2CCN(C(=O)c3ccccc3C)CC2)c1 | -8.2 | i | 10.8 | i | i | i | i | i | i
COc1cc(OC)c(OC)cc1CN1CCN(c2ccc(F)cc2)CC1 | -9.1 | i | 41.2 | i | i | i | i | i | i
O=C(O)C(c1ccccc1)N1C(=O)/C(=C\c2ccc(-c3ccccc3Cl)o2)SC1=S (configuration not stated) | -12.4 | i | 2.0 | i | i | i | i | i | i
CCOc1ccc(C(=O)Cc2ccccc2)cc1 | x | x | x | i | x | x | x | x | x
Cc1ccc(S(=O)(=O)Oc2ccc3ccc(O)cc3c2)cc1 | -11.1 | i | 35.6 | i | i | i | x | x | x
CCc1nnc(NC(=O)c2cc(-c3ccncc3)nc3ccccc23)s1 | -5.7 | i | 45.0 | i | i | i | x | x | x
